What was measured:
Set-up in all cases: scale not given: the % may be the effect or the level left
Platelet [1] = assay: Inhibition of collagen-induced platelet aggregation in rabbit platelets at 100 ug/mL treated […] before […] challenge relative to control; format: functional, Oryctolagus cuniculus
Outline: (§1)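 Rabbit platelets were preincubated at 37 °C for 3 min with compound at 100 μg/mL, or with 0.5% DMSO as the control, before the inducer was added. Inducers were thrombin 0.1 U/mL, arachidonic acid 100 μM, collagen 10 μg/mL, or PAF. The read-out was % aggregation, with 3–6 replicates.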

Platelet [2] = assay: Inhibition of platelet activating factor-induced platelet aggregation in rabbit platelets at 100 ug/mL treated […] before […] challenge relative to control; format: functional, Oryctolagus cuniculus; outline: as §1
Platelet [3] = assay: Inhibition of platelet activating factor-induced platelet aggregation in rabbit platelets at 10 ug/mL treated 3 mins before platelet activating factor challenge relative to control
Platelet [4] = assay: Inhibition of arachidonic acid-induced platelet aggregation in rabbit platelets at 100 ug/mL treated […] before […] challenge relative to control; format: functional, Oryctolagus cuniculus; outline: as §1
Platelet [5] = assay: Inhibition of platelet activating factor-induced platelet aggregation in rabbit platelets at 50 ug/mL treated […] before […] challenge relative to control; format: functional, Oryctolagus cuniculus
Outline: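 PAF-induced aggregation of rabbit platelets was run after 3 min preincubation at 37 °C with compound at graded levels or 0.5% DMSO control. PAF is given as 2 ng/mL in the footnote and 2 nM in the column header. Output is % aggregation with n per point.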

Platelet [6] = assay: Inhibition of platelet activating factor-induced platelet aggregation in rabbit platelets at 5 ug/mL treated 3 mins before platelet activating factor challenge relative to control
Platelet [7] = assay: Inhibition of platelet activating factor-induced platelet aggregation in rabbit platelets at 20 ug/mL treated 3 mins before platelet activating factor challenge relative to control
Platelet [8] = assay: Inhibition of thrombin-induced platelet aggregation in rabbit platelets at 100 ug/mL treated […] before thrombin challenge relative to control; format: functional, Oryctolagus cuniculus; outline: as §1
Platelet [9] = assay: Inhibition of arachidonic acid-induced platelet aggregation in rabbit platelets at 50 ug/mL treated 30 mins before […] challenge relative to control; format: functional, Oryctolagus cuniculus
Platelet [10] = assay: Inhibition of arachidonic acid-induced platelet aggregation in rabbit platelets at 20 ug/mL treated 30 mins before […] challenge relative to control; format: functional, Oryctolagus cuniculus
Platelet [11] = assay: Inhibition of arachidonic acid-induced platelet aggregation in rabbit platelets at 10 ug/mL treated 3 mins before arachidonic acid challenge relative to control
Platelet [12] = assay: Inhibition of thrombin-induced platelet aggregation in rabbit platelets at 50 ug/mL treated 30 mins before thrombin challenge relative to control; format: functional, Oryctolagus cuniculus
Platelet [13] = assay: Inhibition of collagen-induced platelet aggregation in rabbit platelets at 50 ug/mL treated 30 mins before […] challenge relative to control; format: functional, Oryctolagus cuniculus
Platelet [14] = assay: Inhibition of arachidonic acid-induced platelet aggregation in rabbit platelets at 50 ug/mL treated 3 min before arachidonic acid challenge relative to control
Platelet [15] = assay: Inhibition of arachidonic acid-induced platelet aggregation in rabbit platelets at 5 ug/mL treated 3 mins before arachidonic acid challenge relative to control

## COc1cc2c(O)c3c4c(cc(OC)c(OC)c4c2cc1OC)CCN3C
Platelet [1]
  Activity: 12.7%
Platelet [2]
  Activity: 0%
Platelet [3]
  Activity: 64.9%
Platelet [4]
  Activity: 21.8%
Platelet [5]
  Activity: 0%
Platelet [6]
  Activity: 77.9%
Platelet [7]
  Activity: 25.2%
Platelet [8]
  Activity: 78.8%

## COc1cc2c3c(cc4ccccc4c3c1O)N(C)CC2 [DEHYDROLIRINIDINE]
Platelet [1]
  Activity: 0%
Platelet [9]
  Activity: 23.8%
Platelet [2]
  Activity: 51.7%
Platelet [4]
  Activity: 0%
Platelet [10]
  Activity: 77.6%
Platelet [8]
  Activity: 86.3%
Platelet [11]
  Activity: 82.8%

## COc1cc2ccnc3c2c(c1OC)-c1ccccc1C3=O [LYSICAMINE]
Platelet [9]
  Activity: 16.3%
Platelet [12]
  Activity: 88.9%
Platelet [5]
  Activity: 83.7%
Platelet [13]
  Activity: 55.2%

## COc1cc2c(cc1OC)-c1c(OC)c(OC)cc3ccnc(c13)C2=O [OXOGLAUCINE]
Platelet [12]
  Activity: 87%
Platelet [5]
  Activity: 84.4%
Platelet [13]
  Activity: 74.4%
Platelet [14]
  Activity: 55.8%

## COc1cc2c(cc1OC)-c1c(OC)c(OC)c(OC)c3ccnc(c13)C2=O [OXOPURPUREINE]
Platelet [1]
  Activity: 53.5%
Platelet [2]
  Activity: 87.2%
Platelet [4]
  Activity: 43.7%

## COc1cc2c(cc1OC)-c1c(OC)c(O)cc3c1[C@H](C2)N(C)CC3 [PREDICENTRINE]
Platelet [1]
  Activity: 0%
Platelet [9]
  Activity: 62%
Platelet [2]
  Activity: 74%
Platelet [4]
  Activity: 0%
Platelet [10]
  Activity: 83.2%
Platelet [8]
  Activity: 88.9%

## COc1cc2c(cc1OC)-c1c(OC)c(OC)c(O)c3c1[C@@H](C2)N(C)CC3 [THALBAICALIDINE]
Platelet [1]
  Activity: 0%
Platelet [9]
  Activity: 72.2%
Platelet [2]
  Activity: 73.6%
Platelet [4]
  Activity: 4.2%
Platelet [10]
  Activity: 82.2%
Platelet [8]
  Activity: 86.3%

## CNCCc1c(OC)c(OC)c(OC)c2c1ccc1cc(OC)c(OC)cc12 [THALICPUREINE]
Platelet [1]
  Activity: 0%
Platelet [9]
  Activity: 0%
Platelet [2]
  Activity: 0%
Platelet [3]
  Activity: 78.8%
Platelet [4]
  Activity: 0%
Platelet [5]
  Activity: 3.9%
Platelet [6]
  Activity: 82.4%
Platelet [10]
  Activity: 41.9%
Platelet [7]
  Activity: 55.5%
Platelet [8]
  Activity: 33.6%
Platelet [11]
  Activity: 74.2%
Platelet [15]
  Activity: 83.7%

Source: ChEMBL document CHEMBL1151319, “Antiplatelet aggregation constituents from Annona purpurea” (1998)
